Test results from ChEMBL document CHEMBL3044844, “Synthesis and antimicrobial evaluation of some novel 1,2,4-triazole and 1,3,4-thiadiazole derivatives” (2013).
In brackets after ≈: the same amount, converted by molar mass.

Assays:
Type in all cases: functional
Micrococcus luteus = experiment: Antibacterial activity against Micrococcus luteus ATCC 10240 assessed as growth inhibition after 18 hr by CLSI broth microdilution method; details: ATCC 10240, 18 h
Summary of the method: (§1)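 Inoculum: 0.5 McFarland suspension (150 × 10^6 CFU/mL) in sterile 0.85 % NaCl, 2 μL into 198 μL Mueller–Hinton broth. Compound stocks in DMSO; twofold dilutions, final 0.24–1,000 μg/mL. Incubated 35 °C, 18 h; OD600 read. MIC taken as lowest concentration with no visible growth. Controls: compound-free broth with DMSO, and bacteria-free compound blanks.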

Bacillus cereus = experiment: Antibacterial activity against Bacillus cereus ATCC 10876 assessed as growth inhibition after 18 hr by CLSI broth microdilution method; details: ATCC 10876, 18 h; summary of the method: as §1
Bacillus spizizenii = experiment: Antibacterial activity against Bacillus subtilis subsp. spizizenii ATCC 6633 assessed as growth inhibition after 18 hr by CLSI broth microdilution method; details: ATCC 6633, 18 h; summary of the method: as §1
[1] = test system: Staphylococcus epidermidis; experiment: Antibacterial activity against Staphylococcus epidermidis ATCC 12228 assessed as growth inhibition after 18 hr by CLSI broth microdilution method; details: ATCC 12228, 18 h; summary of the method: as §1
Staphylococcus aureus [2] = experiment: Antibacterial activity against Staphylococcus aureus ATCC 6538 assessed as growth inhibition after 18 hr by CLSI broth microdilution method; details: ATCC 6538, 18 h; summary of the method: as §1
Staphylococcus aureus [3] = experiment: Antibacterial activity against Staphylococcus aureus ATCC 25923 assessed as growth inhibition after 18 hr by CLSI broth microdilution method; details: ATCC 25923, 18 h; summary of the method: as §1

With `COc1ccc(-n2c(S)nnc2CSc2nnc(-c3ccccc3)n2-c2ccccc2)cc1` the MIC (Micrococcus luteus) was greater than 1000 µg/mL, the MIC (Bacillus cereus) was 500 µg/mL (≈ 1060 µM) and the MIC (Bacillus spizizenii) was greater than 1000 µg/mL. The MIC [1] was greater than 1000 µg/mL, the MIC (Staphylococcus aureus [2]) was greater than 1000 µg/mL and the MIC (Staphylococcus aureus [3]) was 1000 µg/mL (≈ 2120 µM).
In the case of `Sc1nnc(CSc2nnc(-c3ccccc3)n2-c2ccccc2)n1-c1ccccc1`, the MIC (Micrococcus luteus) was greater than 1000 µg/mL, the MIC (Bacillus cereus) was 500 µg/mL (≈ 1130 µM) and the MIC (Bacillus spizizenii) was greater than 1000 µg/mL. It also gave an MIC [1] greater than 1000 µg/mL, an MIC (Staphylococcus aureus [2]) greater than 1000 µg/mL and an MIC (Staphylococcus aureus [3]) of 1000 µg/mL (≈ 2260 µM).
`O=C(CSc1nnc(-c2ccccc2)n1-c1ccccc1)NNC(=S)NC1CCCCC1` was tested, and the MIC (Micrococcus luteus) was 1000 µg/mL (≈ 2140 µM), the MIC (Bacillus cereus) was 1000 µg/mL (≈ 2140 µM) and the MIC (Bacillus spizizenii) was 1000 µg/mL (≈ 2140 µM). It also gave an MIC [1] greater than 1000 µg/mL, an MIC (Staphylococcus aureus [2]) greater than 1000 µg/mL and an MIC (Staphylococcus aureus [3]) greater than 1000 µg/mL.
Work on `COc1ccc(CNC(=S)NNC(=O)CSc2nnc(-c3ccccc3)n2-c2ccccc2)cc1` yielded an MIC (Micrococcus luteus) of 1000 µg/mL (≈ 1980 µM), an MIC (Bacillus cereus) of 1000 µg/mL (≈ 1980 µM) and an MIC (Bacillus spizizenii) of 500 µg/mL (≈ 991 µM). It also gave an MIC [1] of 500 µg/mL (≈ 991 µM), an MIC (Staphylococcus aureus [2]) of 1000 µg/mL (≈ 1980 µM) and an MIC (Staphylococcus aureus [3]) of 500 µg/mL (≈ 991 µM).
Work on `CCOC(=O)NC(=S)NNC(=O)CSc1nnc(-c2ccccc2)n1-c1ccccc1` yielded an MIC (Micrococcus luteus) of 1000 µg/mL (≈ 2190 µM), an MIC (Bacillus cereus) of 500 µg/mL (≈ 1100 µM) and an MIC (Bacillus spizizenii) of 500 µg/mL (≈ 1100 µM). It also gave an MIC [1] of 1000 µg/mL (≈ 2190 µM), an MIC (Staphylococcus aureus [2]) greater than 1000 µg/mL and an MIC (Staphylococcus aureus [3]) greater than 1000 µg/mL.
With `O=C(CSc1nnc(-c2ccccc2)n1-c1ccccc1)NNC(=S)NC(=O)c1ccccc1` the MIC (Micrococcus luteus) was 125 µg/mL (≈ 256 µM), the MIC (Bacillus cereus) was 125 µg/mL (≈ 256 µM) and the MIC (Bacillus spizizenii) was 250 µg/mL (≈ 512 µM). For the same molecule, the MIC [1] was 125 µg/mL (≈ 256 µM), the MIC (Staphylococcus aureus [2]) was 250 µg/mL (≈ 512 µM) and the MIC (Staphylococcus aureus [3]) was 31.2 µg/mL (≈ 64 µM).
`C=CCn1c(CSc2nnc(-c3ccccc3)n2-c2ccccc2)n[nH]c1=S` showed an MIC (Micrococcus luteus) of 1000 µg/mL (≈ 2460 µM), an MIC (Bacillus cereus) of 1000 µg/mL (≈ 2460 µM) and an MIC (Bacillus spizizenii) of 1000 µg/mL (≈ 2460 µM). It also gave an MIC [1] of 1000 µg/mL (≈ 2460 µM), an MIC (Staphylococcus aureus [2]) of 1000 µg/mL (≈ 2460 µM) and an MIC (Staphylococcus aureus [3]) of 1000 µg/mL (≈ 2460 µM).
Molecule `S=c1[nH]nc(CSc2nnc(-c3ccccc3)n2-c2ccccc2)n1C1CCCCC1` has an MIC (Micrococcus luteus) of 250 µg/mL (≈ 557 µM), an MIC (Bacillus cereus) of 1000 µg/mL (≈ 2230 µM) and an MIC (Bacillus spizizenii) of 500 µg/mL (≈ 1110 µM). The MIC [1] was 500 µg/mL (≈ 1110 µM), the MIC (Staphylococcus aureus [2]) was 250 µg/mL (≈ 557 µM) and the MIC (Staphylococcus aureus [3]) was 500 µg/mL (≈ 1110 µM).
In the case of `S=c1[nH]nc(CSc2nnc(-c3ccccc3)n2-c2ccccc2)n1Cc1ccccc1`, the MIC (Micrococcus luteus) was 1000 µg/mL (≈ 2190 µM), the MIC (Bacillus cereus) was greater than 1000 µg/mL and the MIC (Bacillus spizizenii) was greater than 1000 µg/mL. For the same molecule, the MIC [1] was 1000 µg/mL (≈ 2190 µM), the MIC (Staphylococcus aureus [2]) was 1000 µg/mL (≈ 2190 µM) and the MIC (Staphylococcus aureus [3]) was 1000 µg/mL (≈ 2190 µM).
`COc1ccc(Cn2c(CSc3nnc(-c4ccccc4)n3-c3ccccc3)n[nH]c2=S)cc1` showed an MIC (Micrococcus luteus) greater than 1000 µg/mL, an MIC (Bacillus cereus) greater than 1000 µg/mL and an MIC (Bacillus spizizenii) greater than 1000 µg/mL. It also gave an MIC [1] greater than 1000 µg/mL, an MIC (Staphylococcus aureus [2]) of 1000 µg/mL (≈ 2050 µM) and an MIC (Staphylococcus aureus [3]) greater than 1000 µg/mL.
In the case of `c1ccc(CNc2nnc(CSc3nnc(-c4ccccc4)n3-c3ccccc3)s2)cc1`, the MIC (Micrococcus luteus) was 125 µg/mL (≈ 274 µM), the MIC (Bacillus spizizenii) was 15.6 µg/mL (≈ 34.2 µM) and the MIC [1] was 500 µg/mL (≈ 1100 µM). It also gave an MIC (Staphylococcus aureus [3]) of 250 µg/mL (≈ 548 µM).
`CO/N=C(\C(=O)N[C@@H]1C(=O)N2C(C(=O)O)=C(COC(N)=O)CS[C@H]12)c1ccco1` [CEFUROXIME] was tested, and the MIC (Micrococcus luteus) was 0.49 µg/mL (≈ 1.15 µM), the MIC (Bacillus cereus) was 62.5 µg/mL (≈ 147 µM) and the MIC (Bacillus spizizenii) was 0.49 µg/mL (≈ 1.15 µM). For the same molecule, the MIC [1] was 0.24 µg/mL (≈ 0.566 µM), the MIC (Staphylococcus aureus [2]) was 1.95 µg/mL (≈ 4.59 µM) and the MIC (Staphylococcus aureus [3]) was 0.49 µg/mL (≈ 1.15 µM).
